Results from ChEMBL document CHEMBL1629527, “In vitro antifungal activities of bis(alkylpyridinium)alkane compounds against pathogenic yeasts and molds” (Antimicrob Agents Chemother, 2010).

Key:
[1] = tested on: Candida albicans; test: Antifungal activity against Candida albicans after 48 to 72 hrs; type: functional
Summary of the method: (§1)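 MFC: after the MIC read, 30-μl aliquots from each well without visible growth were plated onto Sabouraud dextrose agar and incubated at 35°C. Reading was at 48–72 h for yeasts and up to 7 days for molds. MFC was the lowest concentration with no colonies.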

[2] = tested on: Aspergillus flavus; test: Antifungal activity against Aspergillus flavus ATCC 204304 after 24 to 72 hrs by broth microdilution method; type: functional
Summary of the method: (§2)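 Broth microdilution MIC per CLSI M27-A3 (yeasts) or M38-A2 (molds). RPMI 1640 with L-glutamine, without bicarbonate, buffered to pH 7.0 with 0.165 M MOPS. Final test range for the compounds was 0.175–87.5 μM. Incubation at 35°C with visual reading at 24–72 h. MIC was the lowest concentration giving 100% inhibition versus the growth control (azoles 50% or 100%, by organism). Each isolate was run in duplicate in two independent experiments.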

[3] = tested on: Cunninghamella bertholletiae; test: Antifungal activity against Cunninghamella bertholletiae 99-12187 after 24 to 72 hrs by broth microdilution method; type: functional; summary of the method: as §2
[4] = tested on: Candida tropicalis; test: Antifungal activity against Candida tropicalis after 24 to 72 hrs by broth microdilution method; type: functional; summary of the method: as §2
[5] = tested on: Exophiala spinifera; test: Antifungal activity against Exophiala spinifera 03-200803 after 24 to 72 hrs by broth microdilution method; type: functional
Summary of the method: (§3)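 Mold isolates subcultured on potato dextrose agar, then tested by CLSI M38-A2 broth microdilution in RPMI 1640 (L-glutamine, no bicarbonate) buffered to pH 7.0 with 0.165 M MOPS. Compounds were dissolved in water and tested at a final 0.175–87.5 μM. Plates were incubated at 35°C. MIC was read visually as the lowest concentration giving 100% inhibition versus the growth control. Each isolate was run in duplicate in two independent experiments.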

[6] = tested on: Pichia kudriavzevii; test: Antifungal activity against Candida krusei 04-202328 after 24 to 72 hrs by broth microdilution method; type: functional; summary of the method: as §2
[7] = tested on: Candida parapsilosis; test: Antifungal activity against Candida parapsilosis 04-202398 after 24 to 72 hrs by broth microdilution method; type: functional; conditions: Lodderomyces parapsilosis; summary of the method: as §2
[8] = tested on: Nakaseomyces glabratus; test: Antifungal activity against Candida glabrata after 24 to 72 hrs by broth microdilution method; type: functional; summary of the method: as §2
[9] = tested on: Cryptococcus gattii species complex; test: Antifungal activity against Cryptococcus gattii after 48 to 72 hrs; type: functional, Cryptococcus bacillisporus; summary of the method: as §1
[10] = tested on: Aspergillus terreus; test: Antifungal activity against Aspergillus terreus 05-202844 after 24 to 72 hrs by broth microdilution method; type: functional; summary of the method: as §2
[11] = tested on: Candida dubliniensis; test: Antifungal activity against Candida dubliniensis after 48 to 72 hrs; type: functional; summary of the method: as §1
[12] = tested on: Scedosporium apiospermum; test: Antifungal activity against Scedosporium apiospermum 05-203100 after 24 to 72 hrs by broth microdilution method; type: functional; summary of the method: as §3
[13] = tested on: Cryptococcus gattii species complex; test: Antifungal activity against Cryptococcus gattii after 24 to 72 hrs by broth microdilution method; type: functional, Cryptococcus bacillisporus; summary of the method: as §2
[14] = tested on: Candida parapsilosis; test: Antifungal activity against Candida parapsilosis after 24 to 72 hrs by broth microdilution method; type: functional; conditions: Lodderomyces parapsilosis; summary of the method: as §2
[15] = tested on: Pichia kudriavzevii; test: Antifungal activity against Candida krusei after 24 to 72 hrs by broth microdilution method; type: functional; summary of the method: as §2
[16] = tested on: Nakaseomyces glabratus; test: Antifungal activity against Candida glabrata after 48 to 72 hrs; type: functional; summary of the method: as §1
[17] = tested on: Candida tropicalis; test: Antifungal activity against Candida tropicalis 04-202361 after 24 to 72 hrs by broth microdilution method; type: functional; summary of the method: as §2
[18] = tested on: Candida albicans; test: Antifungal activity against Candida albicans ATCC 10231 after 24 to 72 hrs by broth microdilution method; type: functional; summary of the method: as §2
[19] = tested on: Nakaseomyces glabratus; test: Antifungal activity against Candida glabrata 04-202345 after 24 to 72 hrs by broth microdilution method; type: functional; summary of the method: as §2
[20] = tested on: Cryptococcus neoformans; test: Antifungal activity against Cryptococcus neoformans after 48 to 72 hrs; type: functional; summary of the method: as §1
[21] = tested on: Cryptococcus neoformans; test: Antifungal activity against Cryptococcus neoformans 05-202523 after 48 to 72 hrs; type: functional; summary of the method: as §1
[22] = tested on: Pichia kudriavzevii; test: Antifungal activity against Candida krusei after 48 to 72 hrs; type: functional; summary of the method: as §1
[23] = tested on: Aspergillus flavus; test: Antifungal activity against Aspergillus flavus 05-203758 after 24 to 72 hrs by broth microdilution method; type: functional; summary of the method: as §2
[24] = tested on: Clavispora lusitaniae; test: Antifungal activity against Candida lusitaniae after 48 to 72 hrs; type: functional; summary of the method: as §1
[25] = tested on: Clavispora lusitaniae; test: Antifungal activity against Candida lusitaniae after 24 to 72 hrs by broth microdilution method; type: functional; summary of the method: as §2
[26] = tested on: Meyerozyma guilliermondii; test: Antifungal activity against Candida guilliermondii after 48 to 72 hrs; type: functional; summary of the method: as §1
[27] = tested on: Candida parapsilosis; test: Antifungal activity against Candida parapsilosis after 48 to 72 hrs; type: functional; summary of the method: as §1
[28] = tested on: Aspergillus fumigatus; test: Antifungal activity against Aspergillus fumigatus ATCC 204305 after 24 to 72 hrs by broth microdilution method; type: functional; summary of the method: as §2
[29] = tested on: Candida dubliniensis; test: Antifungal activity against Candida dubliniensis after 24 to 72 hrs by broth microdilution method; type: functional; summary of the method: as §2
[30] = tested on: Candida tropicalis; test: Antifungal activity against Candida tropicalis after 48 to 72 hrs; type: functional; summary of the method: as §1
[31] = tested on: Cryptococcus neoformans; test: Antifungal activity against Cryptococcus neoformans after 24 to 72 hrs by broth microdilution method; type: functional; summary of the method: as §2
[32] = tested on: Fusarium solani; test: Antifungal activity against Fusarium solani 04-203102 after 24 to 72 hrs by broth microdilution method; type: functional; summary of the method: as §3
[33] = tested on: Lomentospora prolificans; test: Antifungal activity against Scedosporium prolificans 05-203060 after 24 to 72 hrs by broth microdilution method; type: functional; summary of the method: as §3
[34] = Toxicity against human erythrocytes assessed as hemolysis; type: cell-based, Erythrocyte
[35] = tested on: Lichtheimia corymbifera; test: Antifungal activity against Absidia corymbifera 04-200170 after 24 to 72 hrs by broth microdilution method; type: functional; summary of the method: as §2
[36] = tested on: Rhizopus arrhizus; test: Antifungal activity against Rhizopus oryzae 05-203111 after 24 to 72 hrs by broth microdilution method; type: functional; summary of the method: as §3
[37] = tested on: Cryptococcus gattii species complex; test: Antifungal activity against Cryptococcus gattii 05-200122 after 24 to 72 hrs by broth microdilution method; type: functional, Cryptococcus bacillisporus; summary of the method: as §2
[38] = tested on: Pichia kudriavzevii; test: Antifungal activity against Candida krusei ATCC 6258 after 24 to 72 hrs by broth microdilution method; type: functional; summary of the method: as §2

C=CCCCc1cc[n+](CCCCCCCCCCCC[n+]2ccc(CCCC=C)cc2)cc1.[Cl-].[Cl-]
MFC50 [1]: 1.47 µg/mL | MFC90 [1]: 1.47 µg/mL | MFC ([1]; Candida albicans): 0.75 µg/mL | MIC [2]: > 47.3 µg/mL | MIC [3]: > 47.3 µg/mL | MIC [4]: 0.746 µg/mL | MIC50 [4]: 0.75 µg/mL | MIC90 [4]: 1.47 µg/mL | MIC [5]: 0.74 µg/mL | MIC [6]: 11.8 µg/mL | MIC [7]: 47.3 µg/mL | MIC [8]: 0.975 µg/mL | MIC50 [8]: 1.47 µg/mL | MIC90 [8]: 1.47 µg/mL | MFC50 [9]: 2.94 µg/mL | MFC90 [9]: 2.94 µg/mL | MFC ([9]; Cryptococcus gattii species complex): 2.94 µg/mL | MIC [10]: 1.48 µg/mL | MFC50 [11]: 2.93 µg/mL | MFC90 [11]: 2.93 µg/mL | MFC ([11]; Candida dubliniensis): 1.47 µg/mL | MIC [12]: 11.8 µg/mL | MIC [13]: 1.81 µg/mL | MIC50 [13]: 1.48 µg/mL | MIC90 [13]: 2.94 µg/mL | MIC [14]: 23.5 µg/mL | MIC50 [14]: 23.5 µg/mL | MIC90 [14]: 23.5 µg/mL | MIC [15]: 3.38 µg/mL | MIC50 [15]: 2.94 µg/mL | MIC90 [15]: 5.87 µg/mL | MFC50 [16]: 1.47 µg/mL | MFC90 [16]: 5.87 µg/mL | MFC ([16]; Nakaseomyces glabratus): 0.75 µg/mL | MIC [17]: 1.48 µg/mL | MIC [18]: 1.48 µg/mL | MIC [19]: 1.5 µg/mL | MFC50 [20]: 5.87 µg/mL | MFC90 [20]: 11.74 µg/mL | MFC ([20]; Cryptococcus neoformans): 2.94 µg/mL | MFC [21]: 23.7 µg/mL | MFC50 [22]: 5.87 µg/mL | MFC90 [22]: 11.74 µg/mL | MFC ([22]; Pichia kudriavzevii): 0.75 µg/mL | MIC [23]: > 47.3 µg/mL | MFC50 [24]: 2.93 µg/mL | MFC90 [24]: 5.87 µg/mL | MFC ([24]; Clavispora lusitaniae): 1.47 µg/mL | MIC [25]: 2.74 µg/mL | MIC50 [25]: 2.93 µg/mL | MIC90 [25]: 2.93 µg/mL | MFC50 [26]: 1.47 µg/mL | MFC90 [26]: 5.87 µg/mL | MFC ([26]; Meyerozyma guilliermondii): 0.75 µg/mL | MFC50 [27]: 23.5 µg/mL | MFC90 [27]: 23.5 µg/mL | MFC ([27]; Lodderomyces parapsilosis): 23.5 µg/mL | MIC [28]: > 47.3 µg/mL | MIC [29]: 2.22 µg/mL | MIC50 [29]: 1.47 µg/mL | MIC90 [29]: 2.93 µg/mL | MFC50 [30]: 0.75 µg/mL | MFC90 [30]: 1.47 µg/mL | MFC ([30]; Candida tropicalis): 0.37 µg/mL | MIC [31]: 3.83 µg/mL | MIC50 [31]: 2.94 µg/mL | MIC90 [31]: 5.87 µg/mL | MIC [32]: 47.3 µg/mL | MIC [33]: 1.48 µg/mL | HC50 [34]: > 129 µM | IC50 [34]: > 48 µM | MIC [35]: > 47.3 µg/mL | MIC [36]: 5.9 µg/mL | MIC [37]: 1.48 µg/mL | MIC [38]: 5.9 µg/mL
